Here are results for seven molecules from ChEMBL document CHEMBL1671763, “Nasal carriage of methicillin-resistant and methicillin-sensitive strains of Staphylococcus sciuri in the Indonesian population” (2010).

Format in all cases: functional
Assay [1] relates to Mammaliicoccus sciuri. Put plainly: Antimicrobial activity against mecA-deficient Staphylococcus sciuri assessed as resistant isolates. A digest of the protocol:
(§1)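 Nasal S. sciuri isolates from the Indonesian population, grouped by presence of the S. aureus mecA and S. sciuri mecA genes. Susceptibility to the additional antibiotics was tested on the automated Vitek 2 system (AST-P549 card), and the number of resistant isolates in each group was counted.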

The test system of assay [2] is Mammaliicoccus sciuri. The assay is described as follows: Antimicrobial activity against mecA-positive Staphylococcus sciuri assessed as resistant isolates. A digest of the protocol: as §1
Assay [3] relates to Mammaliicoccus sciuri. Put plainly: Antimicrobial activity against mecA-deficient Staphylococcus sciuri harboring staphylococcus aureus mecA gene assessed as resistant isolates. Put shortly:
as §1

Assay [4] concerns Mammaliicoccus sciuri. The assay is described as follows: Antimicrobial activity against mecA-positive Staphylococcus sciuri harboring staphylococcus aureus mecA gene assessed as resistant isolates. Put shortly: as §1

Consider `CC[C@H]1OC(=O)[C@H](C)[C@@H](O[C@H]2C[C@@](C)(OC)[C@@H](O)[C@H](C)O2)[C@H](C)[C@@H](O[C@@H]2O[C@H](C)C[C@H](N(C)C)[C@H]2O)[C@](C)(O)C[C@@H](C)C(=O)[C@H](C)[C@@H](O)[C@]1(C)O` [ERYTHROMYCIN], for which the Activity in the assay on Mammaliicoccus sciuri [1] was 0%; in the assay on Mammaliicoccus sciuri [2], 0%; in the assay with Mammaliicoccus sciuri [3], 33.3%; in the assay with Mammaliicoccus sciuri [4], 23.1%.

For the molecule `CC(=O)O[C@H]1C[C@@]2(C)[C@@H](C[C@@H](O)[C@H]3[C@@]4(C)CC[C@@H](O)[C@@H](C)[C@@H]4CC[C@@]32C)/C1=C(\CCC=C(C)C)C(=O)O` [FUSIDIC ACID], the Activity is recorded as 55.6% with Mammaliicoccus sciuri [1], 60% in the assay with Mammaliicoccus sciuri [2], 44.4% in the assay with Mammaliicoccus sciuri [3] and 69.2% in the assay on Mammaliicoccus sciuri [4].

In the case of `CCn1cc(C(=O)O)c(=O)c2cc(F)c(N3CCNCC3)cc21` [NORFLOXACIN], the Activity in the assay with Mammaliicoccus sciuri [1] is recorded as 0%; in the assay on Mammaliicoccus sciuri [2], 0%; with Mammaliicoccus sciuri [3], 66.7%; in the assay with Mammaliicoccus sciuri [4] it was 15.4%.

Regarding `CO[C@H]1/C=C/O[C@@]2(C)Oc3c(C)c(O)c4c(O)c(c(/C=N/N5CCN(C)CC5)c(O)c4c3C2=O)NC(=O)/C(C)=C\C=C\[C@H](C)[C@H](O)[C@@H](C)[C@@H](O)[C@@H](C)[C@H](OC(C)=O)[C@@H]1C` [RIFAMPIN], the Activity with Mammaliicoccus sciuri [1] is 0%; in the assay with Mammaliicoccus sciuri [2], 0%; in the assay with Mammaliicoccus sciuri [3], 11.1%; in the assay on Mammaliicoccus sciuri [4], 15.4%.

On to `CN(C)[C@@H]1C(O)=C(C(N)=O)C(=O)[C@@]2(O)C(O)=C3C(=O)c4c(O)cccc4[C@@](C)(O)[C@H]3C[C@@H]12` [TETRACYCLINE], for which the Activity in the assay with Mammaliicoccus sciuri [1] worked out at 11.1%; in the assay with Mammaliicoccus sciuri [2] it was 5%; in the assay with Mammaliicoccus sciuri [3], 77.8%; in the assay with Mammaliicoccus sciuri [4], 46.2%.

As to `CN[C@H](CC(C)C)C(=O)N[C@H]1C(=O)N[C@@H](CC(N)=O)C(=O)N[C@H]2C(=O)N[C@H]3C(=O)N[C@H](C(=O)N[C@H](C(=O)O)c4cc(O)cc(O)c4-c4cc3ccc4O)[C@H](O)c3ccc(c(Cl)c3)Oc3cc2cc(c3O[C@@H]2O[C@H](CO)[C@@H](O)[C@H](O)[C@H]2O[C@H]2C[C@](C)(N)[C@H](O)[C@H](C)O2)Oc2ccc(cc2Cl)[C@H]1O` [VANCOMYCIN], the Activity in the assay with Mammaliicoccus sciuri [1], in the assay with Mammaliicoccus sciuri [2], in the assay with Mammaliicoccus sciuri [3] and with Mammaliicoccus sciuri [4] was 0% each time.

As to GENTAMICIN, the Activity in the assay with Mammaliicoccus sciuri [1] came to 0%; with Mammaliicoccus sciuri [2] it was 0%; with Mammaliicoccus sciuri [3] it was 55.5%; with Mammaliicoccus sciuri [4] it was 38.5%.
